Experimental findings from ChEMBL document CHEMBL2163220 (J Med Chem, 2012) are described below.

For orientation: IC50 means the concentration needed to halve the response being measured.

Activity calls are given as the source filed them. The rule behind the calls is not given here.

The test system of one test is CWR22R. The test can be described thus: Cytotoxicity against human 22Rv1 cells incubated for 72 hrs by MTT assay. It is filed as functional, cell-based. Particulars: 22Rv1, 72 h. In short, it runs like this: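 MTT assay run across a panel of prostate cancer cell lines.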
For a further test, the system named is LNCaP. The test can be described thus: Induction of apoptosis in human LNCAP cells assessed as caspase-3 activation incubated for 24 hrs by Western blotting. It is filed as functional, cell-based. An outline of the steps: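 LNCaP cells in complete medium were exposed to DMSO or compound at 1, 2.5 and 5 μM for 24 h. Western blot measured AR, maspin, caspase-3 activation and PARP cleavage, with β-actin as loading control.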
Background: Immunoblotting shows a protein as a band on a membrane.

For test [1], the target named is T1, Progesterone receptor (Homo sapiens) (UniProt P06401).
T1 sequence (whole entry): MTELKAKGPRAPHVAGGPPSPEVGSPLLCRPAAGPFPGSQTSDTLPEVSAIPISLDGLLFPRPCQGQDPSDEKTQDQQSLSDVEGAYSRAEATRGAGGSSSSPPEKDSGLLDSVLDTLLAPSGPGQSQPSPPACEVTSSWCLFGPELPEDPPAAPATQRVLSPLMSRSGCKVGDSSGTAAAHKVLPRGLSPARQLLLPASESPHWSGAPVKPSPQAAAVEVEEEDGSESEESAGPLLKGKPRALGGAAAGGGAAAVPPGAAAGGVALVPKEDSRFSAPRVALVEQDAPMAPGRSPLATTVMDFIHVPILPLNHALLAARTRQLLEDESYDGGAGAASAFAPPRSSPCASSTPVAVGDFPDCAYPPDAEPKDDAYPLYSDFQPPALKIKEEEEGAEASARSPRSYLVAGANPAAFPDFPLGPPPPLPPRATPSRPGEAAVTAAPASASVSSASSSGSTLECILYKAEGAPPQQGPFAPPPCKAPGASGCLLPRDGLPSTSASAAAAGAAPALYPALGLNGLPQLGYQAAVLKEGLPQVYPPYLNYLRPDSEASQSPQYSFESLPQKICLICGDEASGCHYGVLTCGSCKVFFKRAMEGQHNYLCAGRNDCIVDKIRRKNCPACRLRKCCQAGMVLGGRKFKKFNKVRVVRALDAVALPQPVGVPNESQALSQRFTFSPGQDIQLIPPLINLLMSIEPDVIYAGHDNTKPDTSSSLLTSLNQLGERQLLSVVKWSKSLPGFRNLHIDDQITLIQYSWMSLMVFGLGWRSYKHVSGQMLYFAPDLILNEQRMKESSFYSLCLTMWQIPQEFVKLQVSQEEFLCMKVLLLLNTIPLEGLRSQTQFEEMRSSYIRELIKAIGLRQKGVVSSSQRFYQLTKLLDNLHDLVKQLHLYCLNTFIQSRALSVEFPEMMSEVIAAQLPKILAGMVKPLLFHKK
The test can be described thus: Agonist activity at progesterone receptor in human PC3 cells assessed as stimulation of receptor transactivation at 1 uM by luciferase reporter gene assay. It counts as functional, cell-based. Particulars: PC-3. In short, it runs like this:
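PC-3 cells lack detectable PR, so they were cotransfected with a PR expression plasmid and the MMTV-luc reporter. Compound tested at 1 μM, alone or against transactivation induced by 10 nM R5020. Read-out was luciferase reporter activity.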
For orientation: In a reporter assay the amount or activity of a reporter protein is the signal.

Test [2] concerns the target T2, Androgen receptor (Homo sapiens) (UniProt P10275).
T2 sequence (whole entry): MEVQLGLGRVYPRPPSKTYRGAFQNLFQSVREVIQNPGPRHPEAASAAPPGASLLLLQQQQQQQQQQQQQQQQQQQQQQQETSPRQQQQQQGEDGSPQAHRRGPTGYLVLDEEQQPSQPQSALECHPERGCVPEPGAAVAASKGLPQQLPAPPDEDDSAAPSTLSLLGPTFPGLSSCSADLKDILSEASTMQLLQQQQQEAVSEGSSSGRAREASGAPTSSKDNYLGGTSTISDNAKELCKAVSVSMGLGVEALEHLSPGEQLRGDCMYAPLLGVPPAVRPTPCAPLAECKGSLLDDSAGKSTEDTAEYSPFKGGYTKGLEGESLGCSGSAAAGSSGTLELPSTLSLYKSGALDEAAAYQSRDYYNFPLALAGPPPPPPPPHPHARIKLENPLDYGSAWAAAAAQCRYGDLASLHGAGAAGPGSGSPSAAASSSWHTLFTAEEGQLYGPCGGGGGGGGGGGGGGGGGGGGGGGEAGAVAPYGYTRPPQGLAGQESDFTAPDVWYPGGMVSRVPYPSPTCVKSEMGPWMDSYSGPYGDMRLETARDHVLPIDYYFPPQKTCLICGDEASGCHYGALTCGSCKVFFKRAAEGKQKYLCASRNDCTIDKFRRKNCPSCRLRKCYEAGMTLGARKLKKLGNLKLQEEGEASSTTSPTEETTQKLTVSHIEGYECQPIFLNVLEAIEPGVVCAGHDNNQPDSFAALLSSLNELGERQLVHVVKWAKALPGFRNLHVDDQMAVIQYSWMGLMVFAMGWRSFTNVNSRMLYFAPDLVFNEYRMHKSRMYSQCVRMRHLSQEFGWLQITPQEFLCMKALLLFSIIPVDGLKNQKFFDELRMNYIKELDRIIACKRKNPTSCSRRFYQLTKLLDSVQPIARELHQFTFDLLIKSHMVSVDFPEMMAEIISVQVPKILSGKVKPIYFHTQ
The test can be described thus: Antagonist activity at androgen receptor in human LNCaP cells assessed as reduction in DHT-induced PSA expression incubated for 24 hrs by RT-PCR.

The test system of a further test is PC-3. Description: Antagonist activity at androgen receptor T887A mutant expressed in human PC3 cells assessed as reduction in DHT-induced receptor transactivation at 0.1 to 1 uM by luciferase reporter gene assay. It counts as functional, cell-based. An outline of the steps:
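Full-length wild-type or mutant AR plasmid transiently transfected into PC-3 cells with MMTV-luc and Renilla luciferase reporters. Cells treated with DMSO vehicle or compound at 0.1 and 1 μM, alone or with 0.1 nM DHT. Luciferase read as relative luciferase units. Run in triplicate.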

In turn, `Cc1coc2c1C(=O)C(=O)c1c-2ccc2c1CCCC2(C)C` [TANSHINONE IIA] displayed an IC50 with CWR22R of 6.7 µM. Moreover, the Activity result (with LNCaP; in test [2]) was “Dose-dependent effect” each time. For the same compound, the outcome in test [1] was inactive. Also, the outcome in the test with PC-3 was Active.
